Measured values published in publication PMC11327602 (Heliyon, 2024).
Several values for one entry are separate records, joined by “and”; a condition that tells them apart may be missing. Equal values may be shown once.

Key:
[1] = target: α-Glucosidase (Saccharomyces cerevisiae, UniProt P53341); assay: α-Glucosidase inhibition assay; assay type: biochemical
How it was run: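 Test compound (200–800 μg/mL) pre-incubated 5 min at 37 °C with 2 % w/v starch (sucrose) solution in 0.2 M Tris buffer, pH 8.0. 5 mM p-nitrophenyl-α-D-glucopyranoside added intermittently, then α-glucosidase (1 U/mL), 40 min at 35 °C. Stopped with […]; absorbance read at 405 nm. % inhibition = (control − sample)/control × 100; samples above 50 % taken to IC50.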

[2] = ABTS method; details: for IC50: read-out: ABTS scavenging IC50
[3] = Superoxide anion scavenging assay; details: for IC50: read-out: superoxide anion scavenging IC50
[4] = target: jack bean urease (Canavalia ensiformis, UniProt P07374); assay: Urease inhibition assay; assay type: biochemical; details: for IC50: Enzyme (SEM ±) J.B Urease, IC50, mean ± SEM, 3 experiments
jack bean urease, sequence (P07374 whole entry, looked up): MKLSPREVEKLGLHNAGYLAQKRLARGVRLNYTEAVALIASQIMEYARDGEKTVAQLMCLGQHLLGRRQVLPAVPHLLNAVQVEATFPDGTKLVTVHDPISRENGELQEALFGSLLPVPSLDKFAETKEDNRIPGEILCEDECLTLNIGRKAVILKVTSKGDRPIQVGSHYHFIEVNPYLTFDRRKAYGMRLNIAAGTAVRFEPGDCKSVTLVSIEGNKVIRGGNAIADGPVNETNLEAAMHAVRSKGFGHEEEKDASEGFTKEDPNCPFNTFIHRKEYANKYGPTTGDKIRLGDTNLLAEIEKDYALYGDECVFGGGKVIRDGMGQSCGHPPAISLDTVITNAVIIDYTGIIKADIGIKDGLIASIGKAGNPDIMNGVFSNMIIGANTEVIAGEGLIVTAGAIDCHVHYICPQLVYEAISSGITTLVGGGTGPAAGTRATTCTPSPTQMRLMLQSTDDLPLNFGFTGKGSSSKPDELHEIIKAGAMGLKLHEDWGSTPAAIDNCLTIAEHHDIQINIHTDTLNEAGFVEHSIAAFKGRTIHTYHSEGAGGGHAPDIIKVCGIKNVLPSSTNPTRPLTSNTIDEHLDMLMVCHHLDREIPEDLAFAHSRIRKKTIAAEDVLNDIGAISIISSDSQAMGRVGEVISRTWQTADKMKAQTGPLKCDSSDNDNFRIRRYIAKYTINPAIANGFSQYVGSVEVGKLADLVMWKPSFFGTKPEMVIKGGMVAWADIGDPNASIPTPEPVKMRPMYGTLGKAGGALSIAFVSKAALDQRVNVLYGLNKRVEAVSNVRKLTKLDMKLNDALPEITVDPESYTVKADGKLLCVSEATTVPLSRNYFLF

[5] = target: Bacillus Pasteurii urease (Sporosarcina pasteurii, UniProt P41020); assay: Urease inhibition assay; assay type: biochemical; details: Enzyme (SEM ±) B.P Urease, IC50, mean ± SEM, 3 experiments
Bacillus Pasteurii urease, sequence (P41020 whole entry): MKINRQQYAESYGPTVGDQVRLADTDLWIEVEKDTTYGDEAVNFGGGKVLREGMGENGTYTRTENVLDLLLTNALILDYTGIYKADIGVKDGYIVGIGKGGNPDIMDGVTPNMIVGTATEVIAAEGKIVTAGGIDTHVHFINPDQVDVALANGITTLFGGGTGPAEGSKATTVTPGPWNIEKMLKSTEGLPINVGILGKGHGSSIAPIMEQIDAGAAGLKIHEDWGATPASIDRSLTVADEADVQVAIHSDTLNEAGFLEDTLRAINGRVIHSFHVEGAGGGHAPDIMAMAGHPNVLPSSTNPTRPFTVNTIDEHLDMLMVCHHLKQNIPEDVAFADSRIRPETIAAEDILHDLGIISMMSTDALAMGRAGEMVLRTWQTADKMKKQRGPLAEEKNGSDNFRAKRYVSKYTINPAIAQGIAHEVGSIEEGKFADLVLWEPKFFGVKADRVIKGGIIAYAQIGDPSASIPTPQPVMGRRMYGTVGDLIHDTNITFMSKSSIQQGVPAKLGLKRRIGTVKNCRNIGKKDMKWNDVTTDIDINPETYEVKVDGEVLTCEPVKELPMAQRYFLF
Bacillus Pasteurii urease, sequence (P41021 whole entry partner): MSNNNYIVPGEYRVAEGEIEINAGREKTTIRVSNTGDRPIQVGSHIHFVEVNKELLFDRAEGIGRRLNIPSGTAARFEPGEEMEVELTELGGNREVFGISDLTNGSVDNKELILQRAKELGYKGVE
Bacillus Pasteurii urease, sequence (P41022 whole entry partner): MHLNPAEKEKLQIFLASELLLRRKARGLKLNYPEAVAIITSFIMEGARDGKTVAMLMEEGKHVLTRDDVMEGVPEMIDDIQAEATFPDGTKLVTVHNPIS

[6] = DPPH free radical scavenging activity; details: for IC50: read-out: DPPH scavenging IC50

α-Glucosidase, sequence (P53341 whole entry): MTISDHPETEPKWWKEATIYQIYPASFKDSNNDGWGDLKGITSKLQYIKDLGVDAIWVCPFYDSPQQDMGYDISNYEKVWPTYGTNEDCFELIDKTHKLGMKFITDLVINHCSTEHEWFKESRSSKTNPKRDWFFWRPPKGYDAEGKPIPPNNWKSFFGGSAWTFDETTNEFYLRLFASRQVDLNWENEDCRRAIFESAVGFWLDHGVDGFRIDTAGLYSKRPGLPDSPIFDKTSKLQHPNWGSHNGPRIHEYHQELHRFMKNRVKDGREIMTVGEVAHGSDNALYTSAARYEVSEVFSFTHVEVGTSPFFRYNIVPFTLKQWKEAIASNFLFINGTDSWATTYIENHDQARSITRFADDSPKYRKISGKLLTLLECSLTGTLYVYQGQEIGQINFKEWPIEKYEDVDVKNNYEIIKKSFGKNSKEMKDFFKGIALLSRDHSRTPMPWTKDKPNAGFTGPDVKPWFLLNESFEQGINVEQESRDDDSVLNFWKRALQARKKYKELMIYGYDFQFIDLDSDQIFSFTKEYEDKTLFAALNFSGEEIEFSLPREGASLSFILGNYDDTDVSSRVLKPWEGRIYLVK

Type of Inhibition (α-glucosidase and α-amylase) [1]	IC50 [2]	IC50 [3]	Types of inhibition (urease) [4]	IC50 [4] [µM]	IC50 [5] [µM]	IC50 [6]	SMILES	ABTS % Scavenging ([2]; 10 μM) [%]	ABTS % Scavenging ([2]; 20 μM) [%]	ABTS % Scavenging ([2]; 30 μM) [%]	ABTS % Scavenging ([2]; 40 μM) [%]	ABTS % Scavenging ([2]; 50 μM) [%]	superoxide anion % scavenging ([3]; 25 μM) [%]	superoxide anion % scavenging ([3]; 50 μM) [%]	superoxide anion % scavenging ([3]; 75 μM) [%]	superoxide anion % scavenging ([3]; 100 μM) [%]	DPPH % Scavenging ([6]; 25 μM) [%]	DPPH % Scavenging ([6]; 50 μM) [%]	DPPH % Scavenging ([6]; 75 μM) [%]	DPPH % Scavenging ([6]; 100 μM) [%]	other results
Competitive	~33 µM and 33 µM	45 ± 0.03 µM	Non-competitive	23.06 ± 0.11	27 ± 0.48	~45.2 µM and 45.2 µM	O=S(=O)(c1ccc(Br)cc1)N(Cc1ccccc1)c1nccs1 [Compound 21, N-benzyl-4-bromo-N-(thiazol-2-yl)benzenesulfonamide]	15.1 ± 0.05	30.5 ± 0.04	46.03 ± 0.11	72.05 ± 0.15	90.03 ± 0.51	33 ± 0.3	57 ± 0.13	82 ± 0.01	86 ± 0.11	35.1 ± 0.05	63.5 ± 0.11	90.5 ± 0.16	99.1 ± 0.32	–
Non-competitive	40.01 ± 0.01 µM	40 ± 0.06 µM	Competitive	15.31 ± 0.09	18.7 ± 0.23	57.2 ± 0.07 µM	O=S(=O)(c1ccccc1)N(Cc1ccccc1)c1nccs1 [Compound 22, N-Benzyl-N-(thiazol-2-yl)benzenesulfonamide]	12.04 ± 0.01	27.2 ± 0.5	47.03 ± 0.06	66.11 ± 0.31	86.13 ± 0.12	35 ± 0.02	57 ± 0.15	80 ± 0.25	87 ± 0.15	31.4 ± 0.08	50.1 ± 0.11	66.1 ± 0.23	79.5 ± 0.05	–
Non-competitive	30.01 ± 0.11 µM	47 ± 0.11 µM	Non-competitive	25.1 ± 0.28	28.02 ± 0.07	49.15 ± 0.05 µM	O=S(=O)(c1ccc(Cl)cc1)N(Cc1ccccc1)c1nccs1 [Compound 23, N-benzyl-4-chloro-N-(thiazol-2-yl)benzenesulfonamide]	19.5 ± 0.05	39.5 ± 0.24	55.13 ± 0.13	76.01 ± 0.5	93.03 ± 0.31	39 ± 0.3	60 ± 0.56	89 ± 0.07	103 ± 0.19	32.6 ± 0.21	57.3 ± 0.01	70.5 ± 0.16	93.05 ± 0.32	–
Non-competitive	42.12 ± 0.21 µM	59 ± 0.16 µM	Competitive	32.11 ± 0.13	40.88 ± 0.26	62.5 ± 0.07 µM	O=S(=O)(c1ccc(F)cc1)N(Cc1ccccc1)c1nccs1 [Compound 24, N-benzyl-4-fluoro-N-(thiazol-2-yl)benzenesulfonamide]	25.11 ± 0.11	33.6 ± 0.55	44.31 ± 0.17	48.23 ± 0.51	76.23 ± 0.22	33 ± 0.21	45 ± 0.35	84 ± 0.25	97 ± 0.15	21.3 ± 0.18	44.1 ± 0.55	75.1 ± 0.30	89.4 ± 0.35	inhibition against both enzymes (α-glucosidase and α-amylase), in words [1]: weak inhibition
Competitive	~33 µM and 33 µM	~36 µM and 36 µM	Non-competitive	30.11 ± 0.07	38.2 ± 0.36	~38.3 µM and 38.3 µM	C=CCN(c1nccs1)S(=O)(=O)c1ccc(C)cc1 [Compound 26, N-Allyl-4-methyl-N-(thiazol-2-yl)benzenesulfonamide]	09.02 ± 0.03	24.03 ± 0.01	43.08 ± 0.09	75.07 ± 0.02	96.06 ± 0.21	27 ± 0.07	63 ± 0.01	73 ± 0.11	94 ± 0.51	43.2 ± 0.8	74.8 ± 0.3	88.5 ± 0.1	99.2 ± 0.2	–
Non-competitive	40.05 ± 0.08 µM	45 ± 0.19 µM	Competitive	24.1 ± 0.34	26.37 ± 0.22	~39.2 µM and 39.2 µM	C=CCN(c1nccs1)S(=O)(=O)c1ccc(OC)cc1 [Compound 27, N-allyl-4-methoxy-N-(thiazol-2-yl)benzenesulfonamide]	10.02 ± 0.05	19.08 ± 0.03	43.02 ± 0.09	70.02 ± 0.11	93.09 ± 0.02	25 ± 0.17	71 ± 0.25	86 ± 0.03	93 ± 0.52	33.2 ± 0.01	59.6 ± 0.2	75.4 ± 0.2	91.8 ± 0.03	–
Competitive	~35 µM and 35 µM	~39 µM and 39 µM	Non-competitive	29.55 ± 0.12	36.1 ± 0.43	~48.4 µM and 48.4 µM	C=CCN(c1nccs1)S(=O)(=O)c1ccc(Br)cc1 [Compound 28, N-Allyl-4-bromo-N-(thiazol-2-yl)benzenesulfonamide]	10.01 ± 0.02	27.3 ± 0.05	48.08 ± 0.9	55.7 ± 0.22	99.06 ± 0.25	25 ± 0.02	66 ± 0.11	77 ± 0.18	99 ± 0.31	48.2 ± 0.09	70.7 ± 0.01	85.3 ± 0.3	91.2 ± 0.06	–
Non-competitive	43.21 ± 0.15 µM	43 ± 0.17 µM	Non-competitive	21.22 ± 0.17	23.02 ± 0.15	52.5 ± 0.11 µM	C=CCN(c1nccs1)S(=O)(=O)c1ccccc1 [Compound 29, N-allyl-N-(thiazol-2-yl)benzenesulfonamide]	19.2 ± 0.5	23.07 ± 0.13	45.01 ± 0.19	74.12 ± 0.17	89.19 ± 0.12	28 ± 0.07	73 ± 0.20	85 ± 0.13	96 ± 0.32	34.5 ± 0.21	49.1 ± 0.13	77.2 ± 0.7	93.5 ± 0.08	–
Non-competitive	37.6 ± 0.01 µM	43 ± 0.09 µM	Non-competitive	28.1 ± 0.35	32.3 ± 0.37	52.3 ± 0.21 µM	C=CCN(c1nccs1)S(=O)(=O)c1ccc(Cl)cc1 [Compound 30, N-Allyl-4-chloro-N-(thiazol-2-yl)benzenesulfonamide]	23.11 ± 0.02	40.3 ± 0.53	46.01 ± 0.19	59.5 ± 0.20	87.11 ± 0.15	29 ± 0.34	63 ± 0.01	79 ± 0.11	87 ± 0.21	38.5 ± 0.19	46.1 ± 0.11	77.2 ± 0.13	81.2 ± 0.15	–
Non-competitive	46.13 ± 0.13 µM	60 ± 0.05 µM	Non-competitive	46.02 ± 0.05	51.39 ± 0.11	66.3 ± 0.2 µM	C=CCN(c1nccs1)S(=O)(=O)c1ccc(F)cc1 [Compound 31, N-Allyl-4-fluoro-N-(thiazol-2-yl)benzenesulfonamide]	29.31 ± 0.2	37.15 ± 0.28	41.11 ± 0.39	47.12 ± 0.17	73.04 ± 0.12	25 ± 0.11	46 ± 0.05	79 ± 0.33	104 ± 0.22	34.02 ± 0.1	43.1 ± 0.13	73.2 ± 0.5	90.5 ± 0.11	–
